The values below come from ChEMBL document CHEMBL1137457, “5'-O-masked 2'-deoxyadenosine analogues as lead compounds for hepatitis C virus (HCV) therapeutic agents” (Bioorg Med Chem, 2007).

Where only a bound is given, the exact number is not on record here.

The test system of one data set is Hepatitis C virus. Put plainly: Inhibition of HCV replication in Huh7 cells after 48 hrs by luciferase assay. It is filed as functional, organism-based, Hepacivirus hominis. The conditions noted are these: Huh-7, 48 h. The gist of the method:
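HCV subgenomic replicon cells carrying luciferase reporter; replicon inhibition read by luciferase after two-day incubation with compound; EC50 averaged from at least three independent experiments.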

Data set [1] is described as follows: Antiviral index, ratio of CC50 for Huh7 cells to EC50 for HCV replication. In kind it is functional, Huh-7. The gist of the method: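 Antiviral index calculated as 50% toxic dose (XTT, replicon cells) divided by 50% effective dose (luciferase replicon read-out after two days); from at least three independent experiments.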
Data set [2] in a line: Cytotoxicity against Huh7 cells by XTT assay. In kind it is cell-based. The settings on record: human, huh-7. The gist of the method:
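Cytotoxicity in the replicon-bearing cells measured by XTT tetrazolium assay per manufacturer's protocol; CC50 averaged from at least three independent experiments.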

In the case of `O[C@H]1C[C@H](n2cnc3c(Cl)ncnc32)O[C@@H]1COCc1ccccc1`, the EC50 with Hepatitis C virus came to 17.7 µM. For the same molecule, the “Ratio CC50/EC50” value in data set [1] was 10.1. Also, the CC50 in data set [2] came to 178 µM.
For `CN(C)c1ncnc2c1ncn2[C@H]1C[C@H](O)[C@@H](COC(=O)c2ccccc2)O1`, in that order: 22.3 µM, >9 and > 200 µM.
`CSc1ncnc2c1ncn2[C@H]1C[C@H](O)[C@@H](COC(=O)c2ccccc2)O1`: in the data set with Hepatitis C virus, the EC50 was > 100 µM.
For the molecule `O=C(OC[C@@H]1C[C@@H](O)[C@H](n2cnc3c(Cl)ncnc32)O1)c1ccccc1`, the response with Hepatitis C virus was half-maximal at 38.1 µM (EC50). The “Ratio CC50/EC50” value in data set [1] came out at 1.9. Half-maximal cytotoxicity in data set [2] (CC50) was put at 70.5 µM.
For `CC(C)(C)C(=O)OC[C@H]1O[C@@H](n2cnc3c(Cl)ncnc32)C[C@@H]1O`, a half-maximal response in the data set with Hepatitis C virus (EC50) required 28 µM. Moreover, the “Ratio CC50/EC50” value in data set [1] is 6.3. In addition, the midpoint of cytotoxicity in data set [2], the CC50, lay at 177 µM.
As for `COc1ccc(C(=O)OC[C@H]2O[C@@H](n3cnc4c(Cl)ncnc43)C[C@@H]2O)cc1`, the EC50 in the data set with Hepatitis C virus came to 8.4 µM. Also, the “Ratio CC50/EC50” value in data set [1] was found to be 9.1. Moreover, the CC50 in data set [2] turned out to be 76.4 µM.
Turning to `Cc1cc(C)c(C(=O)OC[C@H]2O[C@@H](n3cnc4c(Cl)ncnc43)C[C@@H]2O)c(C)c1`, in the data set with Hepatitis C virus, the EC50 is > 50 µM. The “Ratio CC50/EC50” value in data set [1] is <1.8. In data set [2], this molecule had a CC50 of 91 µM.
Consider `O=C(OC[C@H]1C[C@@H](n2cnc3c(Cl)ncnc32)[C@@H]1CO)c1ccccc1`, for which, in the data set with Hepatitis C virus, the EC50 was 6.4 µM. In data set [1], the “Ratio CC50/EC50” value is recorded as 3.1. In addition, it took 20 µM to reach half-maximal cytotoxicity in data set [2] (CC50).
Regarding `O=C(OC[C@H]1O[C@@H](n2cnc3c(Cl)ncnc32)[C@H](O)[C@@H]1O)c1ccccc1`, it took 41 µM to reach a half-maximal effect in the data set on Hepatitis C virus (EC50). Besides, in data set [1], the “Ratio CC50/EC50” value was determined as 2.4. This molecule returned a 50% cytotoxic concentration (CC50) in data set [2] of 97.3 µM.
As to `O=C(OC[C@H]1O[C@@H](n2cnc3c(Cl)ncnc32)C[C@@H]1O)c1ccccc1`, a half-maximal effect with Hepatitis C virus (EC50) was put at 6.1 µM. Also, the “Ratio CC50/EC50” value in data set [1] came out at 18.2. This molecule showed a CC50 in data set [2] of 111 µM.
In turn, `OC[C@H]1O[C@@H](n2cnc3c(Cl)ncnc32)C[C@@H]1O` had an EC50 in the data set with Hepatitis C virus of 47.2 µM. Further, the “Ratio CC50/EC50” value in data set [1] is on record as 3.7. The molecule further showed a CC50 in data set [2] of 173 µM.
For `OC[C@@H]1C[C@@H](O)[C@H](n2cnc3c(Cl)ncnc32)O1`, the midpoint of the response in the data set with Hepatitis C virus, the EC50, lay at 64.1 µM. Moreover, in data set [1], the “Ratio CC50/EC50” value is recorded as >3.1. In addition, the CC50 in data set [2] was > 200 µM.
`OCC(CO)CCn1cnc2c(Cl)ncnc21`: the response in the data set with Hepatitis C virus was half-maximal at 80.8 µM (EC50). In addition, the “Ratio CC50/EC50” value in data set [1] is >2.5. For the same molecule, the CC50 in data set [2] is > 200 µM.
Take `Nc1ncnc2c1ncn2[C@H]1C[C@H](O)[C@@H](COC(=O)c2ccccc2)O1`: the midpoint of the response in the data set with Hepatitis C virus, the EC50, lay at 105 µM. In addition, in data set [1], the “Ratio CC50/EC50” value is >1.9. Further, in data set [2], the CC50 was > 200 µM.
Turning to `O=C(OC[C@H]1O[C@@H](n2cnc3c(O)ncnc32)C[C@@H]1O)c1ccccc1`, the EC50 in the data set on Hepatitis C virus was > 100 µM.
`OC[C@H]1C[C@@H](n2cnc3c(Cl)ncnc32)[C@@H]1CO`: the EC50 with Hepatitis C virus turned out to be 46.1 µM. Further, the “Ratio CC50/EC50” value in data set [1] is 4.3. Further, the CC50 in data set [2] is > 200 µM.
Taken in the same sequence, the figures for `O=C(OCC(CO)CCn1cnc2c(Cl)ncnc21)c1ccccc1` (configuration not stated) were 13.3 µM, 8.1 and 108 µM.
Regarding `CCCC(=O)OC[C@H]1O[C@@H](n2cnc3c(Cl)ncnc32)C[C@@H]1O`, in the data set on Hepatitis C virus, the response was half-maximal at 30.3 µM (EC50). Besides, the “Ratio CC50/EC50” value in data set [1] is >6.6. Also, the CC50 in data set [2] was > 200 µM.
In the data set with Hepatitis C virus, `C=CCOC[C@H]1O[C@@H](n2cnc3c(Cl)ncnc32)C[C@@H]1O` showed an EC50 of 24.5 µM. In addition, the “Ratio CC50/EC50” value in data set [1] was found to be 5.7. This molecule also registered a CC50 in data set [2] of 140 µM.
In turn, `OC[C@H]1O[C@@H](n2cnc3c(Cl)ncnc32)[C@H](O)[C@@H]1O` yielded an EC50 in the data set with Hepatitis C virus of 31 µM. The “Ratio CC50/EC50” value in data set [1] is reported as >6.5. Besides, in data set [2], the CC50 is > 200 µM.
Turning to `O=S(=O)(OC[C@H]1O[C@@H](n2cnc3c(Cl)ncnc32)C[C@@H]1O)c1ccccc1`, in the data set on Hepatitis C virus, a half-maximal response (EC50) required 28.8 µM. In addition, the “Ratio CC50/EC50” value in data set [1] is reported as 5.1. It took 146 µM to reach half-maximal cytotoxicity in data set [2] (CC50).
For `NC(=O)c1ncn([C@@H]2O[C@H](CO)[C@@H](O)[C@H]2O)n1` [RIBAVIRIN], in that order: 54.8 µM, >3.7 and > 200 µM.

As usually defined, the EC50 is the midpoint of the concentration-response curve. A higher EC50 goes with a need for much substance. In general, CC50 refers to the concentration that lowers cell viability or growth by half. A higher CC50 goes with better tolerance by the cells.
